Results taken from ChEMBL document CHEMBL5550111, “Design, synthesis and biological evaluation of aryloxy thiophosphoramidate triesters of anticancer nucleoside analogues” (Bioorg Med Chem, 2024).

Key:
[1] = Cytotoxicity against human ACHN-luc2 cells assessed as inhibition of cell viability incubated for 72 hrs by MTS assay; type: functional, cell-based; settings: ACHN-luc2, 72 h
Procedure, shortened: (§1)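 Cells seeded at 0.5 to 100 × 10^3 per well the day before treatment, then exposed for 72 h to 9 serial concentrations (3.16-fold dilutions, top 198 μM), in duplicate. MTS added for a final 4 h at 37 °C and absorbance read. IC50 is the concentration giving 50% loss of viability. MI% is the maximum inhibition over the tested range.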

[2] = Cytotoxicity against human T24/83 cells assessed as maximum inhibition of cell viability upto 198 uM incubated for 72 hrs by MTS assay relative to control; type: functional; settings: up to 198 µM
Procedure, shortened: (§2)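 Cells seeded at 0.5 to 100 × 10^3 per well the day before drug addition, then exposed to compound for 72 h. MTS added afterwards, with a further 4 h at 37 °C, and absorbance read. Tested in duplicate at 9 serial 3.16-fold dilutions, top concentration 198 μM. MI% is the maximum inhibition of viability across the tested range.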

A498 [3] = assay: Cytotoxicity against human A498 cells assessed as inhibition of cell viability incubated for 72 hrs by MTS assay; type: functional, cell-based; settings: A498, 72 h; procedure, shortened: as §1
COLO 205 [4] = assay: Cytotoxicity against human COLO 205 cells assessed as inhibition of cell viability incubated for 72 hrs by MTS assay; type: functional, cell-based; settings: COLO 205, 72 h; procedure, shortened: as §1
KG-1 [5] = assay: Cytotoxicity against human KG-1 cells assessed as inhibition of cell viability incubated for 72 hrs by MTS assay; type: functional, cell-based; settings: KG-1, 72 h; procedure, shortened: as §1
HT-29 [6] = assay: Cytotoxicity against human HT-29 cells assessed as inhibition of cell viability incubated for 72 hrs by MTS assay; type: functional, cell-based; settings: HT-29, 72 h; procedure, shortened: as §1
PC-3 [7] = assay: Cytotoxicity against human PC-3 cells assessed as inhibition of cell viability incubated for 72 hrs by MTS assay; type: functional, cell-based; settings: PC-3, 72 h; procedure, shortened: as §1
HL-60 [8] = assay: Cytotoxicity against human HL-60 cells assessed as maximum inhibition of cell viability upto 198 uM incubated for 72 hrs by MTS assay relative to control; type: functional; settings: up to 198 µM; procedure, shortened: as §2
5637 [9] = assay: Cytotoxicity against human 5637 cells assessed as inhibition of cell viability incubated for 72 hrs by MTS assay; type: functional, cell-based; settings: Homo sapiens, 5637, 72 h; procedure, shortened: as §1
MIA PaCa-2 [10] = assay: Cytotoxicity against human MIA PaCa-2 cells assessed as inhibition of cell viability incubated for 72 hrs by MTS assay; type: functional, cell-based; settings: MIA PaCa-2, 72 h; procedure, shortened: as §1
[11] = Cytotoxicity against human T24/83 cells assessed as inhibition of cell viability incubated for 72 hrs by MTS assay; type: functional, cell-based; settings: T24/83, 72 h; procedure, shortened: as §1
HL-60 [12] = assay: Cytotoxicity against human HL-60 cells assessed as inhibition of cell viability incubated for 72 hrs by MTS assay; type: functional, cell-based; settings: HL-60, 72 h; procedure, shortened: as §1
COLO 205 [13] = assay: Cytotoxicity against human COLO 205 cells assessed as maximum inhibition of cell viability upto 198 uM incubated for 72 hrs by MTS assay relative to control; type: functional; settings: up to 198 µM; procedure, shortened: as §2
MDA-MB-231 [14] = assay: Cytotoxicity against human MDA-MB-231 cells assessed as inhibition of cell viability incubated for 72 hrs by MTS assay; type: functional, cell-based; settings: MDA-MB-231, 72 h; procedure, shortened: as §1
MCF7 [15] = assay: Cytotoxicity against human MCF7 cells assessed as maximum inhibition of cell viability upto 198 uM incubated for 72 hrs by MTS assay relative to control; type: functional; settings: up to 198 µM; procedure, shortened: as §2
HT-29 [16] = assay: Cytotoxicity against human HT-29 cells assessed as maximum inhibition of cell viability upto 198 uM incubated for 72 hrs by MTS assay relative to control; type: functional; settings: up to 198 µM; procedure, shortened: as §2
K562 [17] = assay: Cytotoxicity against human K562 cells assessed as inhibition of cell viability incubated for 72 hrs by MTS assay; type: functional, cell-based; settings: K562, 72 h; procedure, shortened: as §1
RL [18] = assay: Cytotoxicity against human RL cells assessed as maximum inhibition of cell viability upto 198 uM incubated for 72 hrs by MTS assay relative to control; type: functional; settings: up to 198 µM; procedure, shortened: as §2
CAKI-2 [19] = assay: Cytotoxicity against human CAKI-2 cells assessed as inhibition of cell viability incubated for 72 hrs by MTS assay; type: functional, cell-based; settings: CAKI-2, 72 h; procedure, shortened: as §1
MOLT-4 [20] = assay: Cytotoxicity against human MOLT-4 cells assessed as maximum inhibition of cell viability upto 198 uM incubated for 72 hrs by MTS assay relative to control; type: functional; settings: up to 198 µM; procedure, shortened: as §2
PC-3 [21] = assay: Cytotoxicity against human PC-3 cells assessed as maximum inhibition of cell viability upto 198 uM incubated for 72 hrs by MTS assay relative to control; type: functional; settings: up to 198 µM; procedure, shortened: as §2
RL [22] = assay: Cytotoxicity against human RL cells assessed as inhibition of cell viability incubated for 72 hrs by MTS assay; type: functional, cell-based; procedure, shortened: as §1
MDA-MB-231 [23] = assay: Cytotoxicity against human MDA-MB-231 cells assessed as maximum inhibition of cell viability upto 198 uM incubated for 72 hrs by MTS assay relative to control; type: functional; settings: up to 198 µM; procedure, shortened: as §2
HepG2 [24] = assay: Cytotoxicity against human HepG2 cells assessed as maximum inhibition of cell viability upto 198 uM incubated for 72 hrs by MTS assay relative to control; type: functional; settings: up to 198 µM; procedure, shortened: as §2
MIA PaCa-2 [25] = assay: Cytotoxicity against human MIA PaCa-2 cells assessed as maximum inhibition of cell viability upto 198 uM incubated for 72 hrs by MTS assay relative to control; type: functional; settings: up to 198 µM; procedure, shortened: as §2
K562 [26] = assay: Cytotoxicity against human K562 cells assessed as maximum inhibition of cell viability upto 198 uM incubated for 72 hrs by MTS assay relative to control; type: functional; settings: up to 198 µM; procedure, shortened: as §2
MOLT-4 [27] = assay: Cytotoxicity against human MOLT-4 cells assessed as inhibition of cell viability incubated for 72 hrs by MTS assay; type: functional, cell-based; settings: MOLT-4, 72 h; procedure, shortened: as §1
5637 [28] = assay: Cytotoxicity against human 5637 cells assessed as maximum inhibition of cell viability upto 198 uM incubated for 72 hrs by MTS assay relative to control; type: functional; settings: up to 198 µM; procedure, shortened: as §2
[29] = Cytotoxicity against human ACHN-luc2 cells assessed as maximum inhibition of cell viability upto 198 uM incubated for 72 hrs by MTS assay relative to control; type: functional; settings: up to 198 µM; procedure, shortened: as §2
CAKI-2 [30] = assay: Cytotoxicity against human CAKI-2 cells assessed as maximum inhibition of cell viability upto 198 uM incubated for 72 hrs by MTS assay relative to control; type: functional; settings: up to 198 µM; procedure, shortened: as §2
MCF7 [31] = assay: Cytotoxicity against human MCF7 cells assessed as inhibition of cell viability incubated for 72 hrs by MTS assay; type: functional, cell-based; settings: MCF7, 72 h
KG-1 [32] = assay: Cytotoxicity against human KG-1 cells assessed as maximum inhibition of cell viability upto 198 uM incubated for 72 hrs by MTS assay relative to control; type: functional; settings: up to 198 µM; procedure, shortened: as §2
HepG2 [33] = assay: Cytotoxicity against human HepG2 cells assessed as inhibition of cell viability incubated for 72 hrs by MTS assay; type: functional, cell-based; settings: HepG2, 72 h; procedure, shortened: as §1
A498 [34] = assay: Cytotoxicity against human A498 cells assessed as maximum inhibition of cell viability upto 198 uM incubated for 72 hrs by MTS assay relative to control; type: functional; settings: up to 198 µM; procedure, shortened: as §2

`Nc1ncnc2c1ncn2[C@@H]1O[C@H](CO)C[C@H]1O` [CORDYCEPIN] showed an IC50 [1] of 77 µM, an Imax [2] of 96% and an IC50 (A498 [3]) of 85.4 µM. It also gave an IC50 (COLO 205 [4]) of 108 µM, an IC50 (KG-1 [5]) of 89 µM and an IC50 (HT-29 [6]) of 26.3 µM. It also gave an IC50 (PC-3 [7]) of 85.3 µM, an Imax (HL-60 [8]) of 57% and an IC50 5637 [9] of 71.6 µM. It also gave an IC50 (MIA PaCa-2 [10]) of 76.8 µM, an IC50 [11] of 99.1 µM and an IC50 (HL-60 [12]) of 145 µM. For the same compound, the Imax (COLO 205 [13]) was 24%, the IC50 (MDA-MB-231 [14]) was 78.6 µM and the Imax (MCF7 [15]) was 93%. For the same compound, the Imax (HT-29 [16]) was 90%, the IC50 (K562 [17]) was 94.4 µM and the Imax (RL [18]) was 4%. It also gave an IC50 (CAKI-2 [19]) of 94.2 µM, an Imax (MOLT-4 [20]) of 77% and an Imax (PC-3 [21]) of 70%. The IC50 (RL [22]) was 135 µM, the Imax (MDA-MB-231 [23]) was 59% and the Imax (HepG2 [24]) was 71%. It also gave an Imax (MIA PaCa-2 [25]) of 87%, an Imax (K562 [26]) of 70% and an IC50 (MOLT-4 [27]) of 85.3 µM. It also gave an Imax 5637 [28] of 44%, an Imax [29] of 14% and an Imax (CAKI-2 [30]) of 25%. It also gave an IC50 (MCF7 [31]) of 45.9 µM, an Imax (KG-1 [32]) of 92% and an IC50 (HepG2 [33]) of 77.2 µM. For the same compound, the Imax (A498 [34]) was 18%.
